This is an account of results in ChEMBL document CHEMBL1143259, “Synthesis and antiplasmodial activity of new 4-aryl-2-trichloromethylquinazolines” (Bioorg Med Chem Lett, 2008).

One data set has as its system THP-1. Description: (§1) Cytotoxicity against human THP1 cells by MTT assay. Format: cell-based. Particulars: Homo sapiens, THP-1. In short, it runs like this: (§2)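 Cells seeded at 5 × 10³/well in RPMI and pre-incubated 24 h, then exposed to a range of compound concentrations for 72 h. MTT was added in serum-free medium for 2 h at 37 °C, and the formazan was dissolved in DMSO. Absorbance was read at 570 nm against a 630 nm reference. Viability was taken as % of untreated control, and IC50 came from the dose–response curve (mean of three independent experiments).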
In general terms: Tetrazolium assays rely on reduction of a dye to a coloured formazan, in cell work by metabolically active cells.

Data set [1] is described as follows: as §1. In kind it is cell-based, THP-1. Particulars: human, THP-1 cells; read-out: LC50 (the source's name). In outline: as §2
Data set [2] has as its system Plasmodium falciparum. As to the kind of experiment: Antiplasmodial activity against chloroquinone-resistant Plasmodium falciparum W2. Format: functional, organism-based.
Data set [3] concerns Plasmodium falciparum. As to the kind of experiment: Antiplasmodial activity against chloroquinone-sensitive Plasmodium falciparum 3D7. In kind it is functional, organism-based.
Data set [4] is described as follows: Selectivity index, ratio of IC50 for human HepG2 cells to IC50 for Plasmodium falciparum W2. In kind it is functional. In outline:
(§3)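 SI = human-cell IC50 divided by P. falciparum W2 IC50. Each IC50 is the mean of three independent experiments.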

The next data set concerns HepG2. Description: Cytotoxicity against human HepG2 cells by MTT assay. In kind it is cell-based. In outline: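 HepG2 cells were seeded at 5 × 10³ cells/well in RPMI and pre-incubated for 24 h. Compound was added at various concentrations and incubated for 72 h. MTT (5 mg/mL in PBS) was then added in serum-free medium for 2 h at 37 °C in 6% CO₂. Formazan was dissolved in DMSO and A570 read against a 630 nm reference. Viability was expressed as % of untreated control, and the 50% cytotoxic concentration taken from the dose–response curve. Values are the mean of three independent experiments.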

A short description of data set [5]: Selectivity index, ratio of IC50 for human THP1 cells to IC50 for Plasmodium falciparum W2. In kind it is functional, THP-1. In short, it runs like this: as §3

A word on the IC50: it is the concentration needed to halve the response being measured. As to `FC(F)(F)c1cccc(-c2nc(C(Cl)(Cl)Cl)nc3ccccc23)c1`, the IC50 in the data set on THP-1 is 78.6 µM; in the data set with Plasmodium falciparum [2], 40.4 µM; in the data set with Plasmodium falciparum [3], 36.6 µM; in the data set with HepG2 it was over 125 µM. Besides, the CC50 in data set [1] was over 500 µM. Moreover, the “Ratio IC50” value is listed as over 3.1 in data set [4] and 1.9 in data set [5].
As to `Cc1ccc(-c2nc(C(Cl)(Cl)Cl)nc3ccccc23)s1`, the IC50 in the data set on THP-1 came to 50 µM; in the data set with Plasmodium falciparum [2], 8.7 µM; with Plasmodium falciparum [3], 24 µM; with HepG2, 25 µM. Besides, the CC50 in data set [1] is 125 µM. Further, the “Ratio IC50” value in data set [4] was 2.9; in data set [5] it was 5.7.
`COc1ccc(-c2nc(C(Cl)(Cl)Cl)nc3ccccc23)cc1`: the IC50 was determined as 250 µM in the data set with THP-1, 10.9 µM with Plasmodium falciparum [2], 25 µM with Plasmodium falciparum [3] and 125 µM in the data set on HepG2. Further, the CC50 in data set [1] is over 250 µM. Also, the results for the “Ratio IC50” value in data set [4] and in data set [5] were 11.5 and 22.9, respectively.
On to `C[C@H]1c2cccc(O)c2C(=O)C2=C(O)[C@]3(O)C(=O)C(C(N)=O)=C(O)[C@@H](N(C)C)[C@@H]3[C@@H](O)[C@@H]21` [DOXYCYCLINE], for which, in the data set with Plasmodium falciparum [2], the IC50 came out at 9 µM.
In the case of `ClC(Cl)(Cl)c1nc(-c2ccco2)c2ccccc2n1`, the IC50 in the data set with THP-1 was 61.6 µM; in the data set with Plasmodium falciparum [2], 20.2 µM; with Plasmodium falciparum [3] it was 30 µM; in the data set on HepG2 it was over 125 µM. Also, the CC50 in data set [1] was over 500 µM. Also, the “Ratio IC50” value is on record as over 6.2 in data set [4] and 3.1 in data set [5].
Turning to `COc1cccc2c1C(=O)c1c(O)c3c(c(O)c1C2=O)C[C@@](O)(C(=O)CO)C[C@@H]3O[C@H]1C[C@H](N)[C@H](O)[C@H](C)O1` [DOXORUBICIN], the IC50 worked out at 0.05 µM in the data set with THP-1 and 0.2 µM in the data set with HepG2. The CC50 in data set [1] was determined as 2.5 µM.
With `ClC(Cl)(Cl)c1nc(-c2ccc3ccccc3c2)c2ccccc2n1`, the IC50 in the data set on THP-1 is over 500 µM; in the data set with Plasmodium falciparum [2] it was 8.1 µM; in the data set with Plasmodium falciparum [3] it was 23.3 µM; with HepG2 it was over 125 µM. In addition, in data set [1], the CC50 was over 500 µM. In addition, the figures for the “Ratio IC50” value in data set [4] and in data set [5] were over 15.4 and over 61.7, respectively.
`Clc1nc(C(Cl)(Cl)Cl)nc2ccccc12`: the IC50 was over 500 µM in the data set with THP-1, 54.5 µM in the data set on Plasmodium falciparum [2], 73.2 µM with Plasmodium falciparum [3] and over 125 µM with HepG2. Besides, the CC50 in data set [1] was over 500 µM. The entries for the “Ratio IC50” value in data set [4] and in data set [5] were over 2.3 and over 9.2, respectively.
On to `C/N=C(\NC)c1nc(-c2ccccc2)c2ccccc2n1.Cl`, for which the IC50 with THP-1 is over 500 µM; in the data set on Plasmodium falciparum [2] it was over 100 µM; in the data set on Plasmodium falciparum [3] it was over 100 µM; with HepG2, over 125 µM. For the same molecule, the CC50 in data set [1] is over 500 µM. For the same molecule, the Ratio IC50 in data set [4] is under 1.25; in data set [5] it was 5.
Turning to `CCN(CC)CCCC(C)Nc1ccnc2cc(Cl)ccc12` (centres undefined) [CHLOROQUINE], the IC50 with HepG2 was determined as 30 µM.
Take `Clc1ccc(-c2nc(C(Cl)(Cl)Cl)nc3ccccc23)cc1`: the IC50 in the data set on THP-1 is 73.2 µM; with Plasmodium falciparum [2] it was 4.7 µM; with Plasmodium falciparum [3] it was 2.2 µM; in the data set on HepG2, over 125 µM. Moreover, the CC50 in data set [1] was over 500 µM. For the same molecule, the “Ratio IC50” value in data set [4] is given as over 26.6; in data set [5], 15.6.
In the case of `Fc1ccc(-c2nc(C(Cl)(Cl)Cl)nc3ccccc23)cc1`, the 50% inhibitory concentration (IC50) with THP-1 was 125 µM; in the data set on Plasmodium falciparum [2] it was 2.5 µM; in the data set with Plasmodium falciparum [3], 3 µM; in the data set on HepG2, over 125 µM. In data set [1], the CC50 turned out to be 500 µM. Also, the results for the “Ratio IC50” value in data set [4] and in data set [5] were over 50 and 50, respectively.
As to `COc1cc(-c2nc(C(Cl)(Cl)Cl)nc3ccccc23)cc(OC)c1OC`, the IC50 in the data set on THP-1 was over 250 µM; with Plasmodium falciparum [2], 28.9 µM; in the data set on Plasmodium falciparum [3], 23.3 µM; with HepG2 it was over 125 µM. In addition, the CC50 in data set [1] was over 250 µM. For the same molecule, the “Ratio IC50” value in data set [4] was over 4.3; in data set [5] it was over 8.7.
As for `ClC(Cl)(Cl)c1nc(-c2ccccc2)c2ccccc2n1`, the half-inhibitory concentration (IC50) in the data set with THP-1 was 125 µM; in the data set with Plasmodium falciparum [2], 8 µM; in the data set with Plasmodium falciparum [3] it was 20.4 µM; in the data set on HepG2 it was over 125 µM. The CC50 in data set [1] was over 500 µM. Further, the “Ratio IC50” value in data set [4] was over 15.6; in data set [5], 15.6.
For the molecule `Cc1nc(-c2ccccc2)c2ccccc2n1`, the IC50 is 125 µM in the data set with THP-1, 62.4 µM in the data set on Plasmodium falciparum [2], over 125 µM with Plasmodium falciparum [3] and over 125 µM in the data set on HepG2. Further, the CC50 in data set [1] is over 500 µM. Also, the “Ratio IC50” value is given as over 2 in data set [4] and 2 in data set [5].
